Measurements taken from ChEMBL document CHEMBL3596173, “Structural Requirements for CNS Active Opioid Glycopeptides” (J Med Chem, 2015).
Non-standard residues stand in square brackets, D forms with d. Residues, ends and D or L forms follow the SMILES beside them. *: point of attachment. βGlc = OC[C@H]1O[C@@H](*)[C@H](O)[C@@H](O)[C@@H]1O; Aib = CC(C)(N)C(=O)O; GABA = NCCCC(=O)O

What was measured:
Mu-type opioid receptor = Mu-type opioid receptor (Homo sapiens, UniProt P35372); assay: Displacement of [3H]-DAMGO from human mu opioid receptor expressed in CHO cells after 60 mins by scintillation counting analysis; type: cell-based
In short: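 Membranes from CHO cells stably expressing human μ receptor were incubated with 0.25 nM (final) [3H]DAMGO in 50 mM Tris-HCl pH 7.5 for 60 min at 25 °C. Bound radioligand was separated by glass-fiber filtration with cold buffer washes and counted by scintillation. IC50 came from a least-squares log-probit fit, and Ki from IC50/(1+S).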

[1] = biological target: T1, Kappa-type opioid receptor (Homo sapiens, UniProt P41145); assay: Displacement of [3H]-U69593 from human kappa opioid receptor expressed in CHO cells after 60 mins by scintillation counting analysis; type: cell-based
In short: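 Human κ receptor stably expressed in CHO cells was used as a membrane prep. It was incubated with 1 nM (final) [3H]U69,593 for 60 min at 25 °C in 50 mM Tris-HCl pH 7.5, with 10 μM naloxone defining nonspecific binding. Samples were filtered through glass-fiber filters presoaked ≥30 min in 0.1% polyethylenimine, washed cold and scintillation counted. Ki was derived from a log-probit IC50 via IC50/(1+S).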

[2] = biological target: T2, Delta-type opioid receptor (Homo sapiens, UniProt P41143); assay: Displacement of [3H]-naltrindole from human delta opioid receptor expressed in CHO cells at 10 uM after 3 hrs by scintillation counting analysis relative to control; type: cell-based
[3] = biological target: T2, Delta-type opioid receptor; assay: Displacement of [3H]-naltrindole from human delta opioid receptor expressed in CHO cells after 3 hrs by scintillation counting analysis; type: cell-based
In short: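 Binding used CHO-cell membranes bearing human δ receptor and 0.2 nM (final) [3H]naltrindole, incubated 3 h at 25 °C in 50 mM Tris-HCl pH 7.5. Nonspecific binding was defined with 100 μM naloxone. Samples were glass-fiber filtered, washed with cold buffer and scintillation counted. IC50 came from a log-probit least-squares fit and was converted to Ki as IC50/(1+S).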

Mus musculus [4] = assay: Antinociceptive activity in icv dosed CD-1 mouse by 55 degC warm water tail-flick test; type: functional
In short: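 Male CD-1 mice (27−30 g), 8−10 per group. Compound in distilled water, given icv under light ether anaesthesia, 2 mm caudal and 2 mm lateral from bregma. 55 °C warm-water tail-flick: baseline latency taken first, and mice not responding within 5 s excluded. Retested at various times after dosing. %Antinociception = 100(test − control latency)/(10 − control latency). A50 doses derived.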

Mus musculus [5] = assay: Antinociceptive activity in iv dosed CD-1 mouse by 55 degC warm water tail-flick test; type: functional
In short: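 Male CD-1 mice (27−30 g), 8−10 per group. Compound in 0.9% saline, injected into the tail vein at 0.1 mL/10 g after the vein was dilated in 40 °C water. Tail immersion in 55 °C water, with baseline latency first and 5 s non-responders excluded. Tested at intervals post-dose. %Antinociception = 100(test − control latency)/(10 − control latency). A50 values obtained.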

[6] = biological target: T1, Kappa-type opioid receptor; assay: Displacement of [3H]-U69593 from human kappa opioid receptor expressed in CHO cells at 10 uM after 60 mins by scintillation counting analysis […]; type: cell-based

T2 sequence (P41143 whole entry): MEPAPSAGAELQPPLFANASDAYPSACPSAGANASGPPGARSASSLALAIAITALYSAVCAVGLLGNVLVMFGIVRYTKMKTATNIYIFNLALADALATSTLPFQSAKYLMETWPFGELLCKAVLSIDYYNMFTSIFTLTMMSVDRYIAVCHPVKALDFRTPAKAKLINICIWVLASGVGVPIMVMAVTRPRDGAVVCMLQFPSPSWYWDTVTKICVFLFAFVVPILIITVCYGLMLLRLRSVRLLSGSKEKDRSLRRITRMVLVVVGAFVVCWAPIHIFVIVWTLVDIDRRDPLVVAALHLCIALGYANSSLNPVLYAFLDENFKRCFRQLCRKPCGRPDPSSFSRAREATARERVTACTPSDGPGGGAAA
T1 sequence (P41145 whole entry): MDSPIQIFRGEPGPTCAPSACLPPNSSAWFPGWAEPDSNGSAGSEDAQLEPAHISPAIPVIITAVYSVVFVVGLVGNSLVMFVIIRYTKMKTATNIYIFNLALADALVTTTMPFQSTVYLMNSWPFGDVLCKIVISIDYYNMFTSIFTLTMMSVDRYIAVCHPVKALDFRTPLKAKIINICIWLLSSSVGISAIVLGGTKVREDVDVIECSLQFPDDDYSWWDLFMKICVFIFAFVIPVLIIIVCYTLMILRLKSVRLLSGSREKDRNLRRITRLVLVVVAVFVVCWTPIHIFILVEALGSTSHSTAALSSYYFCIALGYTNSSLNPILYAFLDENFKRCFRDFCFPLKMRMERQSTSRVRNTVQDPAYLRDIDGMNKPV
Mu-type opioid receptor, sequence (P35372 whole entry): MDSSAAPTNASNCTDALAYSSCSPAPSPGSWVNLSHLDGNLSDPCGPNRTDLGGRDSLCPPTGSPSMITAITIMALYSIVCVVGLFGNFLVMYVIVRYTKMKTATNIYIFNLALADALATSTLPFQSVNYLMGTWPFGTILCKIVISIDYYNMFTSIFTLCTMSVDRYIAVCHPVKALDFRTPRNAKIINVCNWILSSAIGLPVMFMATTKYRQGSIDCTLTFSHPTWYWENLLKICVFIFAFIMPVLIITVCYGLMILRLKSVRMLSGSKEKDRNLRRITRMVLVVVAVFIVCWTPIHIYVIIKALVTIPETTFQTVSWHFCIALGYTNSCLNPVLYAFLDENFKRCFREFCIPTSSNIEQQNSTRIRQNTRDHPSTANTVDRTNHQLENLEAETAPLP

| SMILES | Ki (Mu-type opioid receptor) | Ki [1] | Ki [3] | also measured |
| --- | --- | --- | --- | --- |
| CC(C)C[C@H](NC(=O)[C@H](CO[C@@H]1O[C@H](CO)[C@@H](O)[C@H](O)[C@H]1O)NC(=O)[C@H](CCCCN)NC(=O)[C@H](CC(C)C)NC(=O)[C@H](C)NC(=O)[C@H](CCCCN)NC(=O)[C@H](CCCCN)NC(=O)C(C)(C)NC(=O)[C@H](CC(C)C)NC(=O)[C@H](CC(N)=O)NC(=O)CNC(=O)CNC(=O)[C@H](Cc1ccccc1)N(C)C(=O)CNC(=O)[C@@H](C)NC(=O)[C@@H](N)Cc1ccc(O)cc1)C(N)=O | 21 nM | 430 nM | – | Activity [2]: 0% |
| CC(C)C[C@H](NC(=O)[C@H](CO[C@@H]1O[C@H](CO)[C@@H](O)[C@H](O)[C@H]1O)NC(=O)[C@H](CCCCN)NC(=O)[C@H](CC(C)C)NC(=O)[C@H](C)NC(=O)[C@H](CCCCN)NC(=O)[C@H](CCC(=O)O)NC(=O)C(C)(C)NC(=O)[C@H](CC(C)C)NC(=O)[C@H](CC(N)=O)NC(=O)CNC(=O)CNC(=O)[C@H](Cc1ccccc1)N(C)C(=O)CNC(=O)[C@@H](C)NC(=O)[C@@H](N)Cc1ccc(O)cc1)C(N)=O | 2.8 nM | 59 nM | 1500 nM | – |
| CC(C)C[C@H](NC(=O)[C@H](CO)NC(=O)CCCNC(=O)[C@H](CC(C)C)NC(=O)[C@H](Cc1ccccc1)NC(=O)CNC(=O)[C@@H](NC(=O)[C@@H](N)Cc1ccc(O)cc1)[C@@H](C)O)C(N)=O (H-YTGFL[GABA]SL-NH2) | 3.8 nM | 39 nM | 6.6 nM | A50 (Mus musculus [4]): 0.06 nmol; A50 (Mus musculus [5]): >11.3 µmol/kg |
| CC(C)C[C@H](NC(=O)[C@H](CO[C@@H]1O[C@H](CO)[C@@H](O)[C@H](O)[C@H]1O)NC(=O)[C@H](CCCCN)NC(=O)[C@H](CC(C)C)NC(=O)[C@H](C)NC(=O)[C@H](CCCCN)NC(=O)[C@H](CCC(=O)O)NC(=O)C(C)(C)NC(=O)[C@H](CC(C)C)NC(=O)[C@H](CC(N)=O)NC(=O)[C@@H]1CCCN1C(=O)CCNC(=O)[C@H](Cc1ccccc1)N(C)C(=O)CNC(=O)[C@@H](C)NC(=O)[C@@H](N)Cc1ccc(O)cc1)C(N)=O | 5.6 nM | 100 nM | 1200 nM | – |
| CC(C)C[C@H](NC(=O)[C@H](CO[C@@H]1O[C@H](CO)[C@@H](O)[C@H](O)[C@H]1O)NC(=O)CCCNC(=O)[C@H](CC(C)C)NC(=O)[C@H](Cc1ccccc1)NC(=O)CNC(=O)[C@@H](NC(=O)[C@@H](N)Cc1ccc(O)cc1)[C@@H](C)O)C(N)=O (H-YTGFL[GABA]S(βGlc)L-NH2) | 6.6 nM | 71 nM | 15 nM | A50 (Mus musculus [4]): 0.06 nmol; A50 (Mus musculus [5]): 2.54 µmol/kg |
| CC(C)C[C@H](NC(=O)[C@H](CO[C@@H]1O[C@H](CO)[C@@H](O)[C@H](O)[C@H]1O)NC(=O)[C@H](CCCCN)NC(=O)[C@H](CC(C)C)NC(=O)[C@H](C)NC(=O)[C@H](CCCCN)NC(=O)[C@H](CCC(=O)O)NC(=O)C(C)(C)NC(=O)[C@H](CC(C)C)NC(=O)[C@H](CC(N)=O)NC(=O)CNC(=O)[C@H](CC(C)C)NC(=O)[C@H](Cc1ccccc1)NC(=O)CNC(=O)[C@@H](NC(=O)[C@@H](N)Cc1ccc(O)cc1)[C@@H](C)O)C(N)=O (H-YTGFLGNL[Aib]EKALKS(βGlc)L-NH2) | 26 nM | 14 nM | 31 nM | – |
| CC(C)C[C@H](NC(=O)[C@H](CO[C@@H]1O[C@H](CO)[C@@H](O)[C@H](O)[C@H]1O)NC(=O)[C@H](CCCCN)NC(=O)[C@H](CC(C)C)NC(=O)[C@H](C)NC(=O)[C@H](CCCCN)NC(=O)[C@H](CCC(=O)O)NC(=O)C(C)(C)NC(=O)[C@H](CC(C)C)NC(=O)[C@H](CC(N)=O)NC(=O)[C@@H]1CCCN1C(=O)CNC(=O)[C@H](Cc1ccccc1)N(C)C(=O)CNC(=O)[C@@H](C)NC(=O)[C@@H](N)Cc1ccc(O)cc1)C(N)=O | 3.2 nM | 45 nM | 840 nM | – |
| CC(C)C[C@H](NC(=O)[C@H](CO[C@@H]1O[C@H](CO)[C@@H](O)[C@H](O)[C@H]1O)NC(=O)[C@H](CCCCN)NC(=O)[C@H](CC(C)C)NC(=O)[C@H](C)NC(=O)[C@H](CC(N)=O)NC(=O)[C@H](CCCCN)NC(=O)C(C)(C)NC(=O)[C@H](CC(C)C)NC(=O)[C@H](CC(N)=O)NC(=O)CNC(=O)CNC(=O)[C@H](Cc1ccccc1)N(C)C(=O)CNC(=O)[C@@H](C)NC(=O)[C@@H](N)Cc1ccc(O)cc1)C(N)=O | 0.24 nM | 11 nM | 430 nM | – |
| CC(C)C[C@H](NC(=O)[C@H](CO[C@@H]1O[C@H](CO)[C@@H](O)[C@H](O)[C@H]1O)NC(=O)[C@H](CCCCN)NC(=O)[C@H](CC(C)C)NC(=O)[C@H](C)NC(=O)[C@H](CCCCN)NC(=O)[C@H](CCC(=O)O)NC(=O)C(C)(C)NC(=O)[C@H](CC(C)C)NC(=O)[C@H](CC(N)=O)NC(=O)[C@@H]1CCCN1C(=O)[C@@H]1CCCN1C(=O)[C@H](Cc1ccccc1)N(C)C(=O)CNC(=O)[C@@H](C)NC(=O)[C@@H](N)Cc1ccc(O)cc1)C(N)=O | 15 nM | 19 nM | 2300 nM | – |
| CC(C)C[C@H](NC(=O)[C@H](CO[C@@H]1O[C@H](CO)[C@@H](O)[C@H](O)[C@H]1O)NC(=O)[C@H](CCCCN)NC(=O)[C@H](CC(C)C)NC(=O)[C@H](C)NC(=O)[C@H](CCC(=O)O)NC(=O)[C@H](CCC(=O)O)NC(=O)C(C)(C)NC(=O)[C@H](CC(C)C)NC(=O)[C@H](CC(N)=O)NC(=O)CNC(=O)CNC(=O)[C@H](Cc1ccccc1)N(C)C(=O)CNC(=O)[C@@H](C)NC(=O)[C@@H](N)Cc1ccc(O)cc1)C(N)=O | – | – | – | Activity [2]: 0%; Activity [6]: 0% |
| CC(C)C[C@H](NC(=O)[C@H](CO[C@@H]1O[C@H](CO)[C@@H](O)[C@H](O)[C@H]1O)NC(=O)[C@H](CCCCN)NC(=O)[C@H](CC(C)C)NC(=O)[C@H](C)NC(=O)[C@H](CCCCN)NC(=O)[C@H](CCC(=O)O)NC(=O)C(C)(C)NC(=O)[C@H](CC(C)C)NC(=O)[C@H](CC(N)=O)NC(=O)[C@H]1CCCN1C(=O)[C@H](CC(C)C)NC(=O)[C@H](Cc1ccccc1)NC(=O)CNC(=O)[C@@H](NC(=O)[C@@H](N)Cc1ccc(O)cc1)[C@@H](C)O)C(N)=O | – | – | – | Ki ([3]; cho): 73 nM; Ki (Mu-type opioid receptor; cho): 27 nM; Ki ([1]; cho): 78 nM |
| CC(C)C[C@H](NC(=O)[C@H](CO[C@@H]1O[C@H](CO)[C@@H](O)[C@H](O)[C@H]1O)NC(=O)[C@H](CCCCN)NC(=O)[C@H](CC(C)C)NC(=O)[C@H](C)NC(=O)[C@H](CCCCN)NC(=O)[C@H](CCC(=O)O)NC(=O)C(C)(C)NC(=O)[C@H](CC(C)C)NC(=O)[C@H](CC(N)=O)NC(=O)CCNC(=O)[C@H](Cc1ccccc1)N(C)C(=O)CNC(=O)[C@@H](C)NC(=O)[C@@H](N)Cc1ccc(O)cc1)C(N)=O | 4.8 nM | 200 nM | 1400 nM | – |
| CC(C)C[C@H](NC(=O)[C@H](CO[C@@H]1O[C@H](CO)[C@@H](O)[C@H](O)[C@H]1O)NC(=O)[C@H](CCCCN)NC(=O)[C@H](CC(C)C)NC(=O)[C@H](C)NC(=O)[C@H](CCCCN)NC(=O)[C@H](CCC(=O)O)NC(=O)C(C)(C)NC(=O)[C@H](CC(C)C)NC(=O)[C@H](CC(N)=O)NC(=O)[C@@H]1CCCN1C(=O)[C@H](Cc1ccccc1)N(C)C(=O)CNC(=O)[C@@H](C)NC(=O)[C@@H](N)Cc1ccc(O)cc1)C(N)=O | 8.8 nM | 340 nM | – | Activity [2]: 31% |
| CC(C)C[C@H](NC(=O)[C@H](CO[C@@H]1O[C@H](CO)[C@@H](O)[C@H](O)[C@H]1O)NC(=O)[C@H](CCCCN)NC(=O)[C@H](CC(C)C)NC(=O)[C@H](C)NC(=O)[C@H](CCCCN)NC(=O)[C@H](CCC(=O)O)NC(=O)C(C)(C)NC(=O)[C@H](CC(C)C)NC(=O)[C@H](CC(N)=O)NC(=O)[C@H](C)NC(=O)[C@H](CC(C)C)NC(=O)[C@H](Cc1ccccc1)NC(=O)CNC(=O)[C@@H](NC(=O)[C@@H](N)Cc1ccc(O)cc1)[C@@H](C)O)C(N)=O (H-YTGFLANL[Aib]EKALKS(βGlc)L-NH2) | 39 nM | 9.7 nM | 21 nM | – |
| CC(C)C[C@H](NC(=O)[C@H](CO[C@@H]1O[C@H](CO)[C@@H](O)[C@H](O)[C@H]1O)NC(=O)[C@H](CC(N)=O)NC(=O)[C@H](CC(C)C)NC(=O)[C@H](C)NC(=O)[C@H](CC(N)=O)NC(=O)[C@H](CC(N)=O)NC(=O)C(C)(C)NC(=O)[C@H](CC(C)C)NC(=O)[C@H](CC(N)=O)NC(=O)CNC(=O)CNC(=O)[C@H](Cc1ccccc1)N(C)C(=O)CNC(=O)[C@@H](C)NC(=O)[C@@H](N)Cc1ccc(O)cc1)C(N)=O | 5.2 nM | 340 nM | – | Activity [2]: 22% |
